Active and inactive are the calls of the source. No cut-off for these calls is given here.
Key:
Escherichia coli [1] = test: Effect on DNA cleavage in ampicillin resistant Escherichia coli DH5alpha transformed pBluescript 2 KS+ DNA assessed as number of colonies at 1 mM after 15 hrs by transformation assay
Method in brief: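 Plasmid DNA (2.0 µg) exposed to tetrayne at 1.0 mM (final DMSO 3.0%) at 37 °C, recovered by ethanol precipitation, redissolved in water and heated 60 °C for 10 min. Heat-shock transformation of competent E. coli (DH5a or JM109) at 42 °C for 1 min, 1 h recovery in LB at 37 °C, plating on ampicillin (100 mg/L) LB agar, 37 °C for 15 h; colonies counted.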

Escherichia coli [2] = test: Induction of Escherichia coli pBluescript 2 KS+ DNA cleavage assessed as linear form 3 at 1 mM by atomic force microscopy
Method in brief: (§1)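 Plasmid exposed to tetrayne (1.0 mM, 37 °C, 6 h), ethanol-precipitated, pellet taken up in water. Sample spotted on flat mica for 1 min at room temperature, excess water blown off with air, then single DNA molecule shapes imaged by atomic force microscopy.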

Escherichia coli [3] = test: Induction of Escherichia coli pBluescript 2 KS+ DNA cleavage assessed as decrease in form 1 at 1 mM by gel electrophoresis
Method in brief: (§2)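 pBluescript II KS+ (2.0 µg) incubated overnight at 37 °C with tetrayne in 20 µL, final DMSO 3.0%. Level 1.0 mM; 0.1, 0.3, 0.6 mM also run for the dose series. DNA ethanol-precipitated, redissolved, held 60 °C 10 min then 37 °C 30 min, run on 0.7% agarose; ethidium bromide stain, UV imaging of supercoiled, nicked and linear forms.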

Escherichia coli [4] = test: Induction of Escherichia coli pBluescript 2 KS+ DNA cleavage by gel electrophoresis; method in brief: as §2
Escherichia coli [5] = test: Induction of Escherichia coli pBluescript 2 KS+ DNA cleavage assessed as formation of burst star shaped architecture at 1 mM by atomic force microscopy; method in brief: as §1
Escherichia coli [6] = test: Induction of Escherichia coli pBluescript 2 KS+ DNA cleavage assessed as increase in form 3 at 1 mM by gel electrophoresis; method in brief: as §2
Escherichia coli [7] = test: Induction of Escherichia coli pBluescript 2 KS+ DNA cleavage assessed as increase in nicked form 2 at 1 mM by gel electrophoresis; method in brief: as §2

COCc1ccccc1C#CC#Cc1cc(C(=O)O)sc1C(O)C#CC#CC(C)(C)C (stereo unspecified)
Activity (Escherichia coli [1]): > 1000

COCc1ccccc1C#CC#Cc1cc(C(=O)O)sc1C(=O)C#CC#CC(C)(C)C
Activity (Escherichia coli [1]): > 1000

COCc1ccccc1C#CC#Cc1cc(CN(C)C)sc1C(=O)C#CC#CC(C)(C)C
Activity (Escherichia coli [2]): Active
Activity (Escherichia coli [3]): Active
Activity (Escherichia coli [4]): Dose-dependent effect
Activity (Escherichia coli [1]): 8
Activity (Escherichia coli [5]): Active
Activity (Escherichia coli [6]): Active
Activity (Escherichia coli [7]): Active

CN(C)C
Activity (Escherichia coli [1]): > 1000

COCc1ccccc1C#CC#Cc1cc(CN(C)C)sc1C(O)C#CC#CC(C)(C)C (stereo unspecified)
Activity (Escherichia coli [1]): > 1000
